Test results as given in publication PMC2413043 (The Journal of Experimental Medicine, 2008).
Entries after “also recorded” stand apart in the source; their conditions may differ.

Legend:
phospho-p38 = format: cell-based; settings: MKP-1 immunoprecipitated from RAW cells treated with LPS and TSA 4 h
Procedure, shortened: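 RAW 264.7 cells grown in DME with 10% FBS were treated with LPS plus TSA, or with control, for 4 h. Endogenous MKP-1 was immunoprecipitated from the lysates and incubated with recombinant phospho-p38 or phospho-ERK1. Remaining phosphorylation was detected by immunoblotting with phospho-p38 or phospho-ERK antibodies. The amount of phospho-substrate added was shown as an input lane.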

IL-1β = test: Serum IL-1β by ELISA in LPS-treated mice; format: in vivo, mouse; settings: TSA daily from day −2, LPS day 0, serum 2 h after LPS, n = 2 ± SD
Elk-1 = test: Phosphorylation of Elk-1 by immunoblot in RAW cells; format: cell-based, mouse; settings: TSA 30 ng/ml 1 h and/or LPS 100 ng/ml 30 min
Procedure, shortened: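 RAW 264.7 cells grown in DME with 10% FBS were pretreated with TSA 30 ng/ml for 1 h, then given LPS 100 ng/ml for 30 min. Lysates were immunoblotted with phospho-specific antibodies to MAPK cascade members (phospho-MKK3/6, phospho-Elk-1).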

NOS2 [1] = test: Liver NOS2 protein by immunoblot; format: in vivo, mouse; settings: TSA pretreatment 4 h, LPS 16 h
Procedure, shortened: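 Mice were pretreated with increasing amounts of TSA for 4 h, then given LPS for 16 h. Liver was harvested and its lysate immunoblotted for NOS2, with MEK1 as the loading control.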

NOS2 [2] = test: NOS2 protein levels by immunoblot in RAW cells; format: cell-based, mouse; settings: RAW cells
Procedure, shortened: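 RAW 264.7 cells were handled in two ways. For agonist response, cells were exposed to the TLR agonists PGN, poly(I:C), LPS or E. coli for 16 h, with or without TSA. For TSA dose-response, cells were pretreated with increasing TSA for 1 h, then given LPS 100 ng/ml for 6 h, with ERα as the blot control. In both, lysates were immunoblotted for NOS2.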

NF-κB pathway = test: LPS activation of the NF-κB pathway; format: cell-based; settings: Fig. S2
COX-2 and CXCL2 [3] = test: Liver COX-2 and CXCL2 expression by RT-PCR; format: in vivo, mouse; settings: 4 h after LPS, n = 2
Procedure, shortened: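 Mice were dosed with TSA each day from day −2 and challenged with LPS on day 0. Liver RNA was harvested 4 h after LPS. RT-PCR was run for TNF-α and IL-1β, or for COX-2 and CXCL2, with two mice per group.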

MKP-1 KO mice = test: LPS-induced mortality in MKP-1 KO mice; format: in vivo, mouse; settings: LPS 20 mg/kg; n = 5; P = 0.17 LPS vs. LPS with TSA
MKP-1-ERα and p38 = test: MKP-1-ERα/p38 interaction by co-immunoprecipitation in HeLa cells; format: cell-based; settings: 4-HT, LPS and TSA 1 h
p38 = test: Phospho-p38 in MEFs from MKP-1 heterozygous or KO mice; format: cell-based, mouse; settings: LPS and TSA 30 min
Procedure, shortened: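 Embryonic fibroblasts from MKP-1+/− or MKP-1−/− mice, grown in DME with 10% FBS, were treated with LPS and TSA for 30 min. Lysates were immunoblotted for phospho-p38 and total p38.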

NOS2 [4] = test: NOS2 expression in RAW cells with MKP-1 siRNA or control siRNA; format: cell-based, mouse; settings: LPS and TSA
Procedure, shortened: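 RAW 264.7 cells were stably transfected with vectors encoding siRNA hairpins against MKP-1 nucleotides 67–85 or 743–761, or with a control hairpin. Knockdown in the isolated clones was confirmed by MKP-1 immunoblot. Clones were treated with LPS and TSA, and lysates were immunoblotted for NOS2 and MAPK family members.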

COX-2 and CXCL2 [5] = test: COX-2 and CXCL2 expression by RT-PCR in RAW cells; format: cell-based, mouse; settings: LPS and TSA, Fig. 1 H and Fig. S1
Procedure, shortened: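 RAW 264.7 cells grown in DME with 10% FBS and penicillin/streptomycin. Cells exposed to LPS, TSA or both for 4 h, then assessed for COX-2 and CXCL2 expression by RT-PCR.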

JNK1/2 = test: Phosphorylation of JNK1/2 by immunoblot in RAW cells; format: cell-based, mouse; settings: RAW cells pretreated 30 ng/ml TSA 1 h, 100 ng/ml LPS 30 min
Procedure, shortened: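 RAW 264.7 cells (DME, 10% FBS) pretreated with TSA 30 ng/ml for 1 h, then LPS 100 ng/ml for 30 min. Whole-cell lysates were immunoblotted with antibodies to phosphorylated and total forms of the MAPK in question.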

CC(/C=C/C(=O)NO)=C\[C@@H](C)C(=O)c1ccc(N(C)C)cc1 [TSA, trichostatin A]
removal of phosphate from recombinant phospho-p38 by MKP-1 (phospho-p38): enhances the ability of MKP-1 to remove phosphate groups from recombinant phospho-p38 | decrease of serum IL-1β, MKP-1−/− mice (IL-1β): 21% | phosphorylation of Elk-1 (Elk-1): decreases phosphorylation of p38 and Elk-1 | NOS2 steady-state protein levels in liver (NOS2 [1]): decreases NOS2 steady-state protein levels in liver | NOS2 expression activated by TLR agonists (LPS, E. coli, PGN, dsRNA) (NOS2 [2]; TLR agonist 16 h, effect of TSA): inhibits expression of NOS2 activated by each of these four TLR activators | NOS2 steady-state protein levels (NOS2 [2]; TSA pretreatment 1 h, LPS 6 h): decreases NOS2 steady-state protein levels | LPS activation of the NF-κB pathway (NF-κB pathway): does not affect LPS activation of the NF-κB pathway | LPS-triggered IκBα degradation (NF-κB pathway): slightly increases | LPS-triggered p65 nuclear translocation (NF-κB pathway): slightly increases | NF-κB transactivation of the NOS2 promoter (NF-κB pathway): slightly increases | κB-binding activity (NF-κB pathway): slightly increases | COX-2 expression in liver (COX-2 and CXCL2 [3]): slightly increases | CXCL2 expression in liver (COX-2 and CXCL2 [3]): slightly increases | mortality after LPS, effect of TSA, MKP-1 KO mice (MKP-1 KO mice): minimal and insignificant effect on mortality; also recorded: small protective effect on MKP-1^−/− mouse mortality | interaction between mutant MKP-1(K57R) and p38 (MKP-1-ERα and p38; MKP-1(K57R)-ERα): not able to affect the interaction between mutant MKP-1(K57R) and p38 | interaction between MKP-1(WT) and p38 (MKP-1-ERα and p38; MKP-1(WT)-ERα): increases the interaction between MKP-1(WT) and p38 | phospho-p38 levels, heterozygous vs MKP-1 KO MEFs (p38): decreases phospho-p38 levels in heterozygous cells, but not in MKP-1 KO cells | LPS-induced NOS2 expression, control vs MKP-1 siRNA cells (NOS2 [4]): decreases LPS-induced NOS2 expression in control cells, but not in cells with decreased MKP-1 | COX-2 expression (COX-2 and CXCL2 [5]): slightly increases | CXCL2 expression (COX-2 and CXCL2 [5]): slightly increases | LPS-induced phosphorylation of JNK1/2 (JNK1/2): not JNK1/2
